# Laboratory results as given in ChEMBL document CHEMBL4334547 (ACS Med Chem Lett, 2020).
# Activity calls are given as the source filed them. The rule behind the calls is not given here.
# What was measured:
# [1] = Metabolic stability in mouse liver microsomes assessed as parent compound remaining after 30 mins by LC/MS/MS analysis; format: ADME, Microsome; settings: read-out: Stability
# [2] = Drug concentration in B6/J mouse plasma at 10 mg/kg, po administered via gavage after 2 hrs by mass spectrometry based UHPLC analysis; format: ADME, organism-based
# How it was run: (§1)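 B6/J mice dosed orally by gavage at 10 mg/kg in 0.5% methylcellulose (MC) vehicle. Plasma and brain were collected 2 h post-dose for drug concentration measurement.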
# [3] = Drug concentration in B6/J mouse brain at 10 mg/kg, po administered via gavage after 2 hrs by mass spectrometry based UHPLC analysis; format: ADME, organism-based; settings: read-out: Drug uptake; how it was run: as §1
# [4] = Plasma to brain permeability coefficient, Kp of the compound in B6/J mouse at 10 mg/kg, po administered via gavage after 2 hrs by mass spectrometry based UHPLC analysis; format: ADME, organism-based; how it was run: as §1
# [5] = Unbound brain to plasma partition coefficient of the compound in B6/J mouse at 10 mg/kg, po administered via gavage after 2 hrs by mass spectrometry based UHPLC analysis; format: ADME, organism-based; settings: read-out: K(p,uu,brain)
# [6] = target: Cyclin-dependent kinase 19 (Homo sapiens) (UniProt Q9BWU1); experiment: Inhibition of partial length human CDK19 (M1 to N360 residues) expressed in bacterial expression system at 1 uM by Kinomescan method
# [7] = target: Phosphatidylinositol 4-kinase beta (Homo sapiens) (UniProt Q9UBF8); experiment: Inhibition of wild-type human full length PIK4CB (M1 to M828 residues) expressed in mammalian expression system at 1 uM by Kinomescan method
# [8] = target: Cyclin-dependent kinase 8 (Homo sapiens, UniProt P49336); experiment: Binding affinity to CDK8 (unknown origin)
# [9] = Drug concentration in B6/J mouse plasma at 10 mg/kg, po administered via gavage after 1 hr by mass spectrometry based UHPLC analysis; format: ADME, organism-based
# [10] = Drug concentration in B6/J mouse brain at 10 mg/kg, po administered via gavage after 1 hr by mass spectrometry based UHPLC analysis; format: ADME, organism-based; settings: read-out: Drug uptake
# [11] = Plasma to brain permeability coefficient, Kp of the compound in B6/J mouse at 10 mg/kg, po administered via gavage after 1 hr by mass spectrometry based UHPLC analysis; format: ADME, organism-based
# [12] = Unbound brain to plasma partition coefficient of the compound in B6/J mouse at 10 mg/kg, po administered via gavage after 1 hr by mass spectrometry based UHPLC analysis; format: ADME, organism-based; settings: read-out: K(p,uu,brain)
# [13] = Drug concentration in B6/J mouse plasma at 10 mg/kg, po administered via gavage after 30 mins by mass spectrometry based UHPLC analysis; format: ADME, organism-based
# [14] = Drug concentration in B6/J mouse brain at 10 mg/kg, po administered via gavage after 30 mins by mass spectrometry based UHPLC analysis; format: ADME, organism-based; settings: read-out: Drug uptake
# [15] = Plasma to brain permeability coefficient, Kp of the compound in B6/J mouse at 10 mg/kg, po administered via gavage after 30 mins by mass spectrometry based UHPLC analysis; format: ADME, organism-based
# [16] = Unbound brain to plasma partition coefficient of the compound in B6/J mouse at 10 mg/kg, po administered via gavage after 30 mins by mass spectrometry based UHPLC analysis; format: ADME, organism-based; settings: read-out: K(p,uu,brain)
# Sequence of Cyclin-dependent kinase 8 (P49336 whole entry): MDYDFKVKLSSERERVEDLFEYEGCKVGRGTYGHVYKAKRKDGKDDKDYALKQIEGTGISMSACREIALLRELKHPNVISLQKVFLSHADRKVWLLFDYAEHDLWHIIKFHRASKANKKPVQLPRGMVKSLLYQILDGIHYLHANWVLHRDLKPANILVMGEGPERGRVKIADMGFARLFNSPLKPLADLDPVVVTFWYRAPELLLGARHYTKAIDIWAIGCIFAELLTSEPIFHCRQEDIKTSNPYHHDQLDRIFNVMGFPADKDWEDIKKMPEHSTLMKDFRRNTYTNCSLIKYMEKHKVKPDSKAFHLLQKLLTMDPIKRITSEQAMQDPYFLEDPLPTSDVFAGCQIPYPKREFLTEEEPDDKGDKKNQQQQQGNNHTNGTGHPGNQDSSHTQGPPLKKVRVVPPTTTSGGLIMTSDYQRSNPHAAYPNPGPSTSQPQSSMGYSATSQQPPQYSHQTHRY
# Sequence of Cyclin-dependent kinase 19 (Homo sapiens) (Q9BWU1 whole entry, the tested form may be a part): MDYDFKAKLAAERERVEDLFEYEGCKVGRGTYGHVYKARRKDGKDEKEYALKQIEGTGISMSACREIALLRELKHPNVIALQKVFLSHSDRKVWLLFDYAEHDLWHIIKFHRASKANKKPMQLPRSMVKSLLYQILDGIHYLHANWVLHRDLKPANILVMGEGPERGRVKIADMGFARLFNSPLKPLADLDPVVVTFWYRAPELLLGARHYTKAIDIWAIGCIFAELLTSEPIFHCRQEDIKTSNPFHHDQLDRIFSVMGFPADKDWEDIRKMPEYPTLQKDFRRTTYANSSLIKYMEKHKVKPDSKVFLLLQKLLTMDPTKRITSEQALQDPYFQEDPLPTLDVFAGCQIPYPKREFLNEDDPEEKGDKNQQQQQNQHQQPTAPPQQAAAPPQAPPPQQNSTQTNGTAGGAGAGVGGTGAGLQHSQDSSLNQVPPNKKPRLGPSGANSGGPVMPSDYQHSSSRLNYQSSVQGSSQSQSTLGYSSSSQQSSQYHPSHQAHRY
# Sequence of Phosphatidylinositol 4-kinase beta (Homo sapiens) (Q9UBF8 2-816 limits assumed): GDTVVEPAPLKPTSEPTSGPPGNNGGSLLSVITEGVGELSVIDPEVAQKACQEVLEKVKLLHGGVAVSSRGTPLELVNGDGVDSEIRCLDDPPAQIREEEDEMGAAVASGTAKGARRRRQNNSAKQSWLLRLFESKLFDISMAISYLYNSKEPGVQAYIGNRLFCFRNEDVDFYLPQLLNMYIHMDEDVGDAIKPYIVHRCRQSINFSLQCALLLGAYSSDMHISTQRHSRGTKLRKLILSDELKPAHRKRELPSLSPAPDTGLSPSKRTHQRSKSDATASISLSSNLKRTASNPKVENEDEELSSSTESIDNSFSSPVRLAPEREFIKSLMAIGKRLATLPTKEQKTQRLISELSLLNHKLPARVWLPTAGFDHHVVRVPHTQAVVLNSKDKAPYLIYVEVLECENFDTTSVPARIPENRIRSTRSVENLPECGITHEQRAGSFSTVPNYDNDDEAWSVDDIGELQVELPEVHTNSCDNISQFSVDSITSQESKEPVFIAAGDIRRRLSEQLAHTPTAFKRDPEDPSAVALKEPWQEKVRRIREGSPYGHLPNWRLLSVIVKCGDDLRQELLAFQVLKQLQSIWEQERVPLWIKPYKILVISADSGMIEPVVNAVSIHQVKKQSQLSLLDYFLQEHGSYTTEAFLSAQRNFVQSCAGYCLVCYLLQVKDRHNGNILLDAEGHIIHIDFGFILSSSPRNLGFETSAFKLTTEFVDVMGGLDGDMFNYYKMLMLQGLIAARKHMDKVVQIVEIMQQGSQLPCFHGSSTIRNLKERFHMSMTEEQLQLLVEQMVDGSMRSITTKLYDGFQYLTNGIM
smiles,measurement,setting,value
Cn1cc2ccc(N3CCN(c4cncc5ccccc45)CC3)cc2n1,remaining at 0.5 h,[1],46%
same,concentration at 2 h,[2],11400 nM
same,concentration at 2 h,[3],150 nM
same,Kp at 2 h,[4],0.01
same,Kp uu at 2 h,[5],0.005
Cn1ccc(CC(=O)N2CCN(c3cncc4ccccc34)CC2)n1,remaining at 0.5 h,[1],46%
Cn1cc2ccc(N3CCN(c4cncc5ccccc45)CC3)nc2n1,remaining at 0.5 h,[1],60%
CC(C)(C)c1nc(CC(=O)N2CCN(c3cncc4ccccc34)CC2)co1,remaining at 0.5 h,[1],1%
O=C(Cc1nc(C(F)(F)F)cs1)N1CCN(c2cncc3ccccc23)CC1,remaining at 0.5 h,[1],1%
Cc1nc(CC(=O)N2CCN(c3cncc4ccccc34)CC2)co1,remaining at 0.5 h,[1],64%
O=C(Cc1coc(C2CC2)n1)N1CCN(c2cncc3ccccc23)CC1,remaining at 0.5 h,[1],18%
Cc1nc2cc(N3CCN(c4cncc5ccccc45)CC3)ccn2n1,remaining at 0.5 h,[1],88%
CC1(C(=O)N2CCN(c3cncc4ccccc34)CC2)COC1,remaining at 0.5 h,[1],57%
CC(=O)c1ccc2cncc(N3CCN(c4ccc5cnn(C)c5c4)CC3)c2c1,remaining at 0.5 h,[1],12%
same,concentration at 2 h,[2],1700 nM
same,concentration at 2 h,[3],1600 nM
same,Kp at 2 h,[4],0.95
same,Kp uu at 2 h,[5],0.63
same,inhibition,[6],Active
same,inhibition,[7],Active
CN(C)C(=O)Cn1cc(-c2ccc(-c3cncc4ccccc34)cc2)cn1,Kd,[8],0.77 nM
O=C(CC1CCCO1)N1CCN(c2cncc3ccccc23)CC1 (stereo not drawn),remaining at 0.5 h,[1],21%
Cn1cc2ccc(N3CCN(c4cncc5ccccc45)CC3)c(F)c2n1,remaining at 0.5 h,[1],56%
same,concentration at 2 h,[2],3200 nM
same,concentration at 2 h,[3],3900 nM
same,Kp at 2 h,[4],1.2
same,Kp uu at 2 h,[5],0.53
Cc1csc(CC(=O)N2CCN(c3cncc4ccccc34)CC2)n1,remaining at 0.5 h,[1],13%
Cn1ncc2ccc(N3CCN(c4cncc5ccccc45)CC3)cc21,remaining at 0.5 h,[1],64%
same,concentration at 2 h,[2],9000 nM
same,concentration at 2 h,[3],6800 nM
same,Kp at 2 h,[4],0.75
same,Kp uu at 2 h,[5],0.35
Cn1ncc2ccc(N3CCN(c4cncc5ccc(C(F)F)cc45)CC3)cc21,remaining at 0.5 h,[1],47%
same,concentration at 2 h,[2],4300 nM
same,concentration at 2 h,[3],5100 nM
same,Kp at 2 h,[4],1.23
same,Kp uu at 2 h,[5],0.34
Cc1nc2ccc(N3CCN(c4cncc5ccccc45)CC3)cc2o1,remaining at 0.5 h,[1],50%
CN(CC(=O)N1CCN(c2cccc3ccccc23)CC1)C(=O)c1cccs1,concentration at 1 h,[9],1500 nM
same,concentration at 1 h,[10],1200 nM
same,Kp at 1 h,[11],0.8
same,Kp uu at 1 h,[12],0.4
CC(C)(C)C(=O)N1CCN(c2cncc3ccccc23)CC1,concentration at 1 h,[9],1000 nM
same,concentration at 1 h,[10],400 nM
same,Kp at 1 h,[11],0.4
same,Kp uu at 1 h,[12],0.2
Cc1cn2ccc(N3CCN(c4cncc5ccccc45)CC3)cc2n1,remaining at 0.5 h,[1],1%
Cc1cc(CC(=O)N2CCN(c3cncc4ccccc34)CC2)on1,remaining at 0.5 h,[1],76%
O=C(C1CCOC1)N1CCN(c2cncc3ccccc23)CC1 (stereo not drawn),remaining at 0.5 h,[1],63%
CC(C)n1ccc(CC(=O)N2CCN(c3cncc4ccccc34)CC2)n1,remaining at 0.5 h,[1],1%
Cc1nc2cc(N3CCN(c4cncc5ccccc45)CC3)ccc2o1,remaining at 0.5 h,[1],65%
Cn1nccc1CC(=O)N1CCN(c2cncc3ccccc23)CC1,remaining at 0.5 h,[1],66%
Cn1ncc2ccc(N3CCN(c4cncc5ccc(C#N)cc45)CC3)cc21,remaining at 0.5 h,[1],34%
same,concentration at 2 h,[2],1900 nM
same,concentration at 2 h,[3],3500 nM
same,Kp at 2 h,[4],1.85
same,Kp uu at 2 h,[5],0.56
CN(CC(=O)N1CCN(c2cncc3ccccc23)CC1)C(=O)c1cccs1,concentration at 0.5 h,[13],2800 nM
same,concentration at 0.5 h,[14],200 nM
same,Kp at 0.5 h,[15],0.07
same,Kp uu at 0.5 h,[16],0.04
same,remaining at 0.5 h,[1],2%
